Rows were chosen to be rich in hits. Some 4.6% of all compounds tested hit in one or more screens of this group.
GPR7 antag = GPR7 receptor antagonists, primary screen, cell-based, fluorescence, single concentration; Neuropeptides B/W receptor type 1 (Homo sapiens), P48145; GPR7-expressing cells, fluorescence antagonist assay; inhibition, % at 4.4 µM; 290,000 compounds, 1.1% hits; in the data active = inhibition above about 16%, passing the limit was not always enough;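 also: cells stimulated with the agonist NPW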
OX1R antag-1 = OX1R (HCRTR1) antagonists, primary screen, fluorescence, CHO/OX1R cells, Fluo-8 calcium, orexin A. Fluo-8 calcium fluorescence. inhibition, % at 5 µM. 330,000 compounds, 0.43% hits;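 active = inhibition above its plate's threshold, mean inhibition of all tested compounds on the plate plus 3 SD, cut at about 37% in these data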
Target sequence (O43613 whole entry, looked up): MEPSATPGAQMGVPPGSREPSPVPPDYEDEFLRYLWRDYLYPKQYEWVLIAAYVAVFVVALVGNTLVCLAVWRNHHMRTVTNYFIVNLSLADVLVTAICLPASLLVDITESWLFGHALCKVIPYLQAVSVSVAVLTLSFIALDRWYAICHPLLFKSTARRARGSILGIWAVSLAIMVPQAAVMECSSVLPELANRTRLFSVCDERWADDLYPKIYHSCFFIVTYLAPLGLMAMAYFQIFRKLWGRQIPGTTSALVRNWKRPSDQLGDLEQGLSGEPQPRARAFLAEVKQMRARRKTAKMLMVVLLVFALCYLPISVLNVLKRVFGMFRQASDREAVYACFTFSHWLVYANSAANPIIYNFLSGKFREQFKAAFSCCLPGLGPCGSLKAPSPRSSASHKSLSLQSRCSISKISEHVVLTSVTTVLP
TAAR1 ag = human TAAR1 agonists, primary screen, Fluo-8 calcium fluorescence, CHO RD-HGA16 cells. Trace amine-associated receptor 1 (Homo sapiens), Q96RJ0. vehicle wells 0%, saturating PEA agonist 100%. activation, % at 3 µM. 360,000 compounds, 0.99% hits. AID 624467, 2012;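 active = activation above the mean activation of all test compounds in the run plus 3 SD, cut at about 38% in these data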
Target sequence (Q96RJ0 whole entry, looked up): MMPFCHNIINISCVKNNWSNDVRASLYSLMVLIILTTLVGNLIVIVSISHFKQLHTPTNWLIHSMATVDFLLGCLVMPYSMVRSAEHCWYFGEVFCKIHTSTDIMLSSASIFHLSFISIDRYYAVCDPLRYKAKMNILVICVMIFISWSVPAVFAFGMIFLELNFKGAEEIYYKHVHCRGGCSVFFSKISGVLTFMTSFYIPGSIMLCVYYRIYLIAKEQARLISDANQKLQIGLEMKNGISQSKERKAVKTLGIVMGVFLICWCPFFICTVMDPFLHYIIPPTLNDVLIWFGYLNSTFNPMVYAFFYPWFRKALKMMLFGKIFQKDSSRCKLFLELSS
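System: CHO-derived RD-HGA16 cells with stable Gα16 and human TAAR1. Times: 17-24 h plating, Fluo-8 75 min 37 °C, 30 min RT. Measured by: calcium-sensitive Fluo-8 signal, excitation 470-495, emission 515-575 nm. Read-out basis: % activation relative to PEA EC100 response. Control set: DMSO and PEA EC100. Repeats: no replicates (n 1).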
CHO parental Ca = ATP-evoked calcium signal inhibitors, parental CHO, primary screen, counter-screen for OX1R antagonist project, cell-based, fluorescence, Fluo-8 calcium dye; parental CHO-K1, ATP-induced calcium, Fluo-8 fluorescence; inhibition, % at 5.6 µM; 330,000 compounds, 0.63% hits; AID 463079, 2010;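 active = inhibition above that plate's mean sample inhibition plus 3 SD, cut at about 26% in these data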
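material = parental CHO cells | also added = ATP as calcium-mobilizing challenge | dosing = single point at 5.6 µM | detection = intracellular calcium via Fluo-8 no-wash fluorescent dye | read-out = % inhibition | benchmarks = low control ATP plus DMSO, high control DMSO only | repeats = one well per compound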
OX1R antag-2 = antagonists of human orexin 1 receptor (OX1R); Orexin/Hypocretin receptor type 1 (Homo sapiens), O43613; OX1R-expressing cells, FRET antagonist read-out; inhibition, % at 6.6 µM; 330,000 compounds, 1.8% hits; in the data active = inhibition mostly above about 38%, no sharp cut-off; inactive = mostly below about 40%
TAAR1 antagonist = human TAAR1 antagonists, primary screen, Fluo-8 calcium fluorescence, CHO RD-HGA16 cells; 360,000 compounds, 1.5% hits; antagonist; inhibition, % at 3 µM; Trace amine-associated receptor 1 (Homo sapiens), Q96RJ0;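 active = inhibition above a per-plate cutoff, the mean inhibition of test compounds on that plate plus 3 SD, cut at about 49% in these data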
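Assay system: CHO-derived RD-HGA16 cells stably expressing human TAAR1 plus Gα16. Timing: 140 s kinetic read after compound, 140 s after agonist. Technique: kinetic Fluo-8 calcium fluorescence measurement. Measure: % inhibition of agonist calcium response.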
TAAR1 ag confirm = human TAAR1 agonists, retest of hits, confirmation, Fluo-8 calcium fluorescence, CHO RD-HGA16 cells. shares compounds with TAAR1 ag. scaled: DMSO 0%, maximal phenethylamine 100%. activation, % at 3 µM. 2,400 compounds, 82% hits. AID 651783, 2012;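 active = activation above a cutoff set at the run's mean compound activation plus 3 SD, cut at about 39% in these data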
Ga16 ag counter = nonselective calcium mobilization agonists, CHO-Ga16 cells, counter-screen for hTAAR1 agonist project, cell-based, fluorescence, CHO-Ga16 parental line. shares compounds with TAAR1 ag. Fluo-8 calcium fluorescence; normalized to maximal ATP response, DMSO zero. activation, % at 3 µM. 2,400 compounds, 50% hits. AID 651787, 2012;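 active = activation above the run cutoff, the mean activation over all tested wells plus 3 SD, cut at about 12% in these data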
TAAR1 desens = TAAR1 desensitization by agonist hits, confirmation, counter-screen for TAAR1 agonist project, cell-based, fluorescence, tachyphylaxis. shares compounds with TAAR1 ag. CHO RD-HGA16 hTAAR1, Fluo-8 calcium, beta-PEA response inhibition. inhibition, % at 3 µM. 2,400 compounds, 46% hits;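 active = inhibition above the run cutoff, the mean inhibition of all test compounds plus 3 SD, cut at about 49% in these data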;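 also: beta-PEA stimulus applied at its EC80; loss of beta-PEA calcium signal after compound pretreatment read as receptor desensitization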
Ga16 nonsel ant = inhibition of ATP-evoked calcium response in CHO-Ga16 cells, counter-screen for TAAR1 agonist project, cell-based, fluorescence; inhibition, % at 3 µM; shares compounds with TAAR1 ag; 2,400 compounds, 39% hits; CHO-Ga16 ATP-induced calcium, Fluo-8 fluorescence;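 active = inhibition above the plate's mean compound inhibition plus 3 SD, computed per plate, cut at about 22% in these data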
Of the large screens only hits and unclear results are named; the others gave an inactive call (follow-up assays come after a bar, where shown).

Cc1cc(NS(=O)(=O)c2cn(C)nc2C)no1	none
CCCCN(C(=O)c1cccc(S(=O)(=O)N2CC(C)OC(C)C2)c1)c1c(N)n(CCCC)c(=O)[nH]c1=O (stereo not given)	none
C#CC[N+](C)(C)CCCCCCCCCC	none
COc1ccc(NC(=O)CCc2nc(-c3ccccc3F)no2)cc1	TAAR1 ag 48 | TAAR1 ag confirm 67 | Ga16 ag counter inactive | TAAR1 desens inactive | Ga16 nonsel ant inactive
CCOC(=O)CN(C(=O)CSc1nnc(COc2ccc(OC)cc2)n1CC)c1ccccc1	none
CCOc1ccc(NS(=O)(=O)c2ccc(C(=O)NCC(c3cccs3)N3CCOCC3)cc2)cc1 (stereo not given)	TAAR1 ag 125.5, TAAR1 antagonist 82.6 (no result: GPR7 antag) | TAAR1 ag confirm 106.2 | Ga16 ag counter 68.1 | TAAR1 desens 77.6 | Ga16 nonsel ant 50.7
Cc1cc(C)nc(NS(=O)(=O)c2ccc(NC(=O)C3(c4ccc([N+](=O)[O-])cc4)CCCC3)cc2)n1	TAAR1 ag 63.0 | TAAR1 ag confirm 102.3 | Ga16 ag counter 39.2 | TAAR1 desens 63.6 | Ga16 nonsel ant 35.8
O=c1c2ccccc2nnn1Cc1nnc(-c2ccccc2Br)o1	TAAR1 ag 66.7 | TAAR1 ag confirm 114.5 | Ga16 ag counter 79.7 | TAAR1 desens inactive | Ga16 nonsel ant inactive
Cc1ccc(C)c(NCC(=O)c2ccc(Cl)cc2)c1	none
CC(=O)c1cccc(OCC(O)CNCCc2ccc(Cl)cc2)c1 (stereo not given)	none (no result: TAAR1 ag, TAAR1 antagonist) | Ga16 ag counter inactive | Ga16 nonsel ant inactive
N/C(Cc1cccc2ccccc12)=N\OC(=O)c1ccc(Br)o1	TAAR1 ag 91 (no result: OX1R antag-1, CHO parental Ca, OX1R antag-2) | TAAR1 ag confirm 89 | Ga16 ag counter inactive | TAAR1 desens 80 | Ga16 nonsel ant inactive
CCNC(=O)Nc1ccc(OC)cc1OC	none
O=C1N[C@@H](Cc2ccccc2)COC(=O)[C@H](Cc2ccc(F)cc2)CC/C=C/C[C@@H]1CC(=O)N(CCO)Cc1ccccc1	none (no result: GPR7 antag)
CC(C)N(CCNCc1nnc(-c2ccccc2)o1)C(C)C	none
Cc1ccccc1C(=O)N[C@H](C(=O)N1CCC[C@H]1C(=O)NCCc1ccccc1Cl)C(C)C	TAAR1 ag 57.3, TAAR1 antagonist 71.5 (no result: GPR7 antag, OX1R antag-1, CHO parental Ca, OX1R antag-2) | TAAR1 ag confirm 90.9 | Ga16 ag counter inactive | TAAR1 desens 94.6 | Ga16 nonsel ant inactive
CN1CCN(c2ncnc3sc(-c4ccccc4)cc23)CC1	none
Cc1noc(C)c1NC(=O)N(C)C[C@@H]1OCc2cn(nn2)CCCC(=O)N([C@H](C)CO)C[C@H]1C	none (no result: GPR7 antag, OX1R antag-1, CHO parental Ca, OX1R antag-2)
COC(=O)c1cc(S(=O)(=O)N2CCN(c3ccccc3OC)CC2)cn1C	none
Cc1ccc(-c2cc(C(=O)NC3CCCC3)no2)cc1	TAAR1 ag 51 | TAAR1 ag confirm inactive | Ga16 ag counter inactive | TAAR1 desens inactive | Ga16 nonsel ant inactive
O=C(COC(=O)c1cc(-c2cccs2)nn1-c1ccccc1)Nc1ccc(Cl)c([N+](=O)[O-])c1	none
O=C(Nc1ccc(N2CCN(C(=O)c3ccccc3)CC2)cc1)c1ccc2c(c1)OCO2	none
C=CCn1c(=N)n(CC(O)COc2ccccc2OC)c2ccccc21 (stereo not given)	none
COCCNC(=O)C1CCCN(C(=O)c2cc(-c3cccs3)oc2C)CC1 (stereo not given)	none (no result: GPR7 antag, OX1R antag-1, CHO parental Ca, OX1R antag-2)
COc1ccc2c(OC)cc(=O)n(C)c2c1	TAAR1 ag 68 | TAAR1 ag confirm inactive | Ga16 ag counter inactive | TAAR1 desens inactive | Ga16 nonsel ant inactive
CC(C)(C)CC(C)(C)NCC(O)COc1ccc2c(c1)CCC2 (stereo not given)	TAAR1 ag 56 | TAAR1 ag confirm inactive | Ga16 ag counter 12 | TAAR1 desens inactive | Ga16 nonsel ant inactive
CCOc1c(C(N)=O)cc([N+](=O)[O-])cc1[N+](=O)[O-]	none
COc1ccc(N2CCN(C(=O)COC(=O)c3ccc(-n4nc(C)cc4C)cc3)CC2)cc1	none (no result: GPR7 antag)
CN(C)S(=O)(=O)c1cccc(COC(=O)c2cccnc2Cl)c1	none
Cc1ccc(CS(=O)Cc2ccc(C(=O)N3CCN(c4ccccn4)CC3)o2)cc1 (stereo not given)	none
COc1cc(CC(=O)OCc2ccccc2F)cc(OC)c1OC	none
Cc1ccccc1C(=O)NNC(=S)NC(=O)c1ccccc1	TAAR1 ag 123, TAAR1 antagonist 55 | TAAR1 ag confirm 135 | Ga16 ag counter 112 | TAAR1 desens 100 | Ga16 nonsel ant 78
O=C(Cn1nc(-c2ccc(Cl)cc2)ccc1=O)NCc1ccc2c(c1)OCO2	none
CCCN(c1ccccc1F)S(=O)(=O)c1c[nH]c(C(=O)OC)c1	none
Cc1cc(/C=C2\SC(=O)NC2=O)c(C)n1-c1ccc(N2CCOCC2)cc1	TAAR1 ag 60 | TAAR1 ag confirm 70 | Ga16 ag counter 34 | TAAR1 desens inactive | Ga16 nonsel ant 24
CCOC1=C2[C@@H](CN(S(=O)(=O)c3ccc(C)cc3)[C@H]2c2ccccc2)[C@H]2C(=O)N(Cc3ccccc3)C(=O)[C@H]2C1	none (no result: GPR7 antag, OX1R antag-1, CHO parental Ca, OX1R antag-2)
O=C(O)c1ccc(-c2ccc(/C=N/Nc3ccc([N+](=O)[O-])cc3)o2)cc1	OX1R antag-1 77, TAAR1 ag 131, CHO parental Ca 64, TAAR1 antagonist 82 | TAAR1 ag confirm 86 | Ga16 ag counter 66 | TAAR1 desens 88 | Ga16 nonsel ant 70
Cc1ccc(-n2sc3ccccc3c2=O)cc1S(=O)(=O)N1CCCCC1	TAAR1 ag 70 | TAAR1 ag confirm inactive | Ga16 ag counter 14 | TAAR1 desens inactive | Ga16 nonsel ant inactive
COc1ccc(N2CC(C(=O)N3CCN(Cc4ccc5c(c4)OCO5)CC3)CC2=O)cc1 (stereo not given)	none
